A selection: hits, their analogues and other compounds. The true share with any hit is near 2%.
DNMT1 inh = DNMT1 (human) enzyme inhibition; P26358; DNMT1 molecular beacon, Hinp1I cleavage, fluorescence; inhibition (reported as % activation of signal), % at 10 µM; hit rate 0.83% among 360,000; AID 588458; in the data active = inhibition above about 50%
Scp-1 inhibitor = Scp-1 (human) phosphatase inhibition; Q9GZU7; Recombinant Scp1, phosphopeptide, malachite green phosphate absorbance; inhibition, % at 20 µM; hit rate 0.88% among 340,000;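 active = inhibition above about 50% at 20 µM, limit read from the data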
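Test system: SCP-1 phosphatase catalytic domain, residues 76-261; measured by: colorimetric phosphate reagent with accelerator and stabiliser, absorbance at 630 nm; timing: enzyme reaction 45 min at room temperature, colour 5 min, stabilisation 30 min; also added: Phosphorylated 17-residue peptide substrate; compound dosing: one concentration, 20 µM, with 1.0% DMSO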
LMPTP block = LMPTP (human) inhibition; inhibition, % at 20 µM; P24666; hit rate 0.22% among 360,000; recombinant LMPTP-A, OMFP fluorogenic substrate, fluorescence intensity;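 active = compounds that cut the enzyme signal by at least half of the control window in the single-dose screen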
Target sequence (P24666 whole entry, looked up): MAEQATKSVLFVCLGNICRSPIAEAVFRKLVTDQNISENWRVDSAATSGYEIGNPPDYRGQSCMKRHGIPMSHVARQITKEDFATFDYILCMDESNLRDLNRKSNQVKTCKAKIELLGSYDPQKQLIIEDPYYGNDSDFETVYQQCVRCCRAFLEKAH
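Test system: LMPTP-A phosphatase enzyme; input: 0.625 nM LMPTP-A final; reagent: OMFP substrate, 400 µM final; compound dosing: 20 µM single dose, 3% DMSO; incubation: 50 min dark incubation at room temperature; measured by: endpoint fluorescence intensity from OMFP dephosphorylation; measure: % inhibition relative to no-enzyme and uninhibited control wells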
STEP inh = inhibitors of human striatal-enriched phosphatase STEP | hit rate 0.25% among 360,000 | P54829 | inhibition, % at 20 µM | AID 588621 | recombinant STEP, OMFP fluorogenic substrate, fluorescence;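 active = inhibition at 20 µM, scaled per plate between control wells, above about 37%, limit read from the data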
Target sequence (P54829 whole entry, looked up): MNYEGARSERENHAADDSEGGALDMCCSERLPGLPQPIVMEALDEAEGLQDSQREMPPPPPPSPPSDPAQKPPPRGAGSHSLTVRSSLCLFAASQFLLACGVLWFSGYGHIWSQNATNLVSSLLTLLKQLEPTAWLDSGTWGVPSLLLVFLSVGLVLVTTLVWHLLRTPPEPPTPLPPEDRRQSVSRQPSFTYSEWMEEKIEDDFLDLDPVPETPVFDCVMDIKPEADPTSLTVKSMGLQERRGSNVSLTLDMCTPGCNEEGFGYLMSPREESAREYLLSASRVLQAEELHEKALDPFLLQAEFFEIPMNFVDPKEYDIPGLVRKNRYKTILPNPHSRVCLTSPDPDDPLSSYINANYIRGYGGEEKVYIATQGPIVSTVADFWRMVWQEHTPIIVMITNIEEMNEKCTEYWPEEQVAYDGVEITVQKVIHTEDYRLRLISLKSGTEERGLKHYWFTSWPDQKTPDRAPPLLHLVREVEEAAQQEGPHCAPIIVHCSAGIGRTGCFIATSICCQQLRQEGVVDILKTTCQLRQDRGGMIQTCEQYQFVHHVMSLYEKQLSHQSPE
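System: STEP (striatal-enriched tyrosine phosphatase) enzyme, cell-free; medium: Bis-Tris pH 6.0 buffer with DTT, detergent; dosing: 20 µM, 1% DMSO; times: reaction 20 min, ambient temperature; detection: fluorescence, 480/540 nm; read-out basis: normalized % inhibition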
CSN inh = inhibitors of human CSN-mediated cullin deneddylation | Q92905 | Purified CSN, SCF-Nedd8-OG deneddylation, fluorescence polarization | inhibition, % at 12.5 µM | hit rate 0.38% among 360,000;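 active = pattern-corrected inhibition above about 35%, with an unprinted fluorescence ratio check between 0.5 and 1.5, limit read from the data, passing the limit was not always enough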
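assay system = purified human Csn5 enzyme expressed in HEK293T cells | amount = 0.24 nM enzyme | buffer or medium = Tris/NaCl/DTT buffer, pH 7.5 | reagent = 10 nM SCFSkp2-Nedd8OG | compound = one concentration, 12.5 µM, 0.25% DMSO | times = 90 min reaction at room temperature | signal = FP | read-out basis = % inhibition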
SUMO1-SIM PPI = alters human SUMO1 binding to SIM partners | P63165 | SUMO1 binding to a labelled peptide, TR-FRET, 1 h | inhibition, % at 20 µM | hit rate 0.33% among 360,000 | AID 602429; in the data active = inhibition above about 37%
Scp-1 conf = Scp-1 (human) inhibition, single-dose confirmed | shares compounds with Scp-1 inhibitor | recombinant SCP-1 catalytic domain, phosphate release, malachite green absorbance | inhibition, % at 20 µM | hit rate 61% among 2,500
MG interference = colorimetric interference in Scp-1 counter-screen; apparent inhibition (interference), % at 20 µM; shares compounds with Scp-1 inhibitor; Colorimetric interference counterscreen, malachite green absorbance 630 nm; 2,500 tested, under 10 active;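 also: compounds added after enzyme reaction finished so only phosphate colour detection is probed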
Scp-1 Tm shift = validation of human Scp-1 inhibitors by thermal shift binding; shares compounds with Scp-1 inhibitor; Recombinant SCP1, Sypro Orange thermal shift Tm; thermal shift relative to vanadate control, % at 40 µM; hit rate 25% among 1,500; AID 540329;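 active = substances whose mean melting-temperature shift, as a percentage of the reference inhibitor's shift, reaches about 5.3%, limit read from the data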
A number is an active result; i = inactive; nt = no result shown.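 The calls were made as follows, unless noted: active = inhibition of at least 30% at 20 µM; inactive = the rest.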

SMILES | DNMT1 inh | Scp-1 inhibitor | LMPTP block | STEP inh | CSN inh | SUMO1-SIM PPI | Scp-1 conf | MG interference | Scp-1 Tm shift
O=C(Nc1ccc(C(=O)N2CCOCC2)cc1)Nc1ccc(Cl)cc1Cl | i | i | i | i | i | i | nt | nt | nt
COc1cc(C)c(/C=C(\C#N)C(=O)Nc2cccc(C)c2)cc1C(C)C | i | i | i | i | i | i | nt | nt | nt
CCOc1ccc(Br)cc1C(=O)N/N=C/c1ccc([N+](=O)[O-])cc1 | i | 81 | i | i | i | i | 32 | i | i
Cc1ccc(CN2C(=O)N/C(=C/c3ccc(-c4ccc(C(=O)O)cc4)o3)C2=O)cc1 | i | 59 | i | i | i | 39 | 48 | i | i
NS(=O)(=O)c1cccc(NC(=O)c2cccc(Oc3ccccc3)c2)c1 | i | i | i | i | i | i | nt | nt | nt
CC1CC(C)CN(C(=O)c2ccc3c(c2)N(Cc2ccccc2)CCS3)C1 (stereo not drawn) | i | 79 | i | i | i | i | i | i | nt
Cc1ccc(F)cc1NC(=O)c1ccc(NS(=O)(=O)c2ccc(Br)s2)cc1 | i | i | i | i | i | i | nt | nt | nt
CCC[N+]1(CC#CC2(O)CCCCC2)CCOCC1 | i | 59 | i | i | i | i | 77 | i | i
C[C@H](CO)N1C[C@H](C)[C@H](CN(C)S(=O)(=O)c2cccs2)OCc2cnnn2CCCC1=O | i | nt | i | i | i | i | nt | nt | nt
O=C(CSc1ccsc1[N+](=O)[O-])NCc1ccco1 | i | 57 | i | i | i | i | 61 | i | i
CCc1nnc(NC(=O)CC(C)c2ccccc2)s1 (stereo not drawn) | i | 58 | i | i | i | i | i | i | nt
CSc1n[nH]c(NCc2ccc(C)cc2)n1 | i | 55.1 | i | i | i | i | i | i | nt
Cc1ccc(C(=O)Nc2cccc(NC(=O)c3ccc(C)c([N+](=O)[O-])c3)n2)cc1[N+](=O)[O-] | i | 70 | i | i | i | i | 67 | i | 14
O=C(N/N=C/c1cc(Br)cc(Br)c1O)c1ccncc1 | nt | i | nt | nt | nt | nt | nt | nt | nt
COc1cc(CCC(=O)OCC(=O)Nc2ccc(Br)cc2F)cc(OC)c1OC | i | i | i | i | i | i | nt | nt | nt
O=C(CSc1n[nH]c(-c2ccncc2)n1)Nc1ccc(Cl)c(Cl)c1 | i | 52.4 | i | i | i | i | i | i | nt
O=C1CCCN1CCCNC(=S)Nc1ccccc1 | i | i | i | i | i | i | i | i | nt
Cc1ccc(NC(=O)CS(=O)CC(=O)Nc2ccc(N3CCOCC3)cc2)cc1Cl (stereo not drawn) | i | 97 | i | i | i | i | 70 | i | i
CCC1(C(=O)OC)CCc2c(cc(OC)c3ccccc23)C1=O (stereo not drawn) | i | i | i | i | i | i | nt | nt | nt
COC(=O)c1sccc1NC(=O)CSc1ccccc1N | i | 58 | i | i | i | i | i | i | nt
C[C@]12CC[C@H](O)C[C@@H]1CC[C@@H]1[C@@H]2CC[C@@]2(C)[C@H]1CCC(=O)[C@]21CCCO1 | i | 82.5 | i | i | i | i | i | i | nt
Cc1ccn2c(=O)nc(SCC(=O)NCc3ccco3)nc2c1 | i | 72 | i | i | i | i | 35 | i | i
COc1ccc(S(=O)(=O)N2CCN(C(=O)c3ccc([N+](=O)[O-])o3)CC2)cc1 | i | 51 | i | i | i | i | 42 | i | i
O=C(CCS(=O)(=O)c1ccc(Br)cc1)NC1CCCCCC1 | i | 70.2 | i | i | i | i | 68.6 | i | i
O=C(OC1CCOC1=O)c1ccc(Cl)c(S(=O)(=O)N2CCOCC2)c1 (stereo not drawn) | i | 53 | i | i | i | i | i | i | nt
SMILES | DNMT1 inh | Scp-1 inhibitor | LMPTP block | STEP inh | CSN inh | SUMO1-SIM PPI | Scp-1 conf | MG interference | Scp-1 Tm shift
CCCCn1nnnc1C(c1ccccc1)N1CCN(CCN2CCOCC2)CC1 (stereo not drawn) | nt | nt | i | nt | i | i | nt | nt | nt
C=C[C@H]1[C@H](OC2OC(CO)C(O)C(O)C2O)OC=C(C(=O)OC)[C@H]1C[C@H]1CC(=O)C[C@H](CC(=O)CCc2ccc(O)cc2)O1 (stereo partly drawn) | nt | i | nt | nt | nt | nt | nt | nt | nt
CCOC(=O)C1(Cc2cccc(F)c2)CCN(CC(O)CO)CC1 (stereo not drawn) | i | i | i | i | i | i | nt | nt | nt
COCCCNC(=O)C1CC(=O)N(Cc2ccc(OC)cc2)C1 (stereo not drawn) | i | i | i | i | i | i | nt | nt | nt
CC1C[N+](=C2C=C(N3CCOCC3)CC(C)(C)C2)CC(C)O1 (stereo not drawn) | i | 103 | i | i | i | i | 91 | i | i
CC[C@]1(C(=O)OC)[C@H]2C(=O)N(Cc3ccccc3)C(=O)[C@H]2[C@H]2CN=C(SCC3CC3)N21 | i | 54 | i | i | i | i | i | i | nt
C[C@@H](NC(=O)c1ncn2c1c(=O)[nH]c1cccnc12)c1ccccc1 | i | nt | i | i | i | i | nt | nt | nt
COCC(C)n1c(C)cc(C(=O)COC(=O)c2c(NC(C)=O)sc(C)c2C)c1C (stereo not drawn) | i | 80 | i | i | i | i | 42 | i | i
CCN(CC)CC(=O)n1c2c(c3ccccc31)CCCC2 | i | i | i | i | i | i | nt | nt | nt
CCn1c(C)c2c([n+]1CC)CC(C)(C)CC2=O | i | 55 | i | i | i | i | 75 | i | i
Cc1ccc(-c2nn(-c3ccccc3)cc2/C=C2\SC(=S)N(CC(=O)O)C2=O)cc1 | i | i | i | i | i | i | nt | nt | nt
COc1ccccc1OCC(=O)Nc1ccncc1 | i | i | i | i | i | i | nt | nt | nt
CC(CC(=O)NCc1ccc(Cl)cc1)c1ccccc1 (stereo not drawn) | i | i | i | i | i | i | nt | nt | nt
O=C(CSc1ccsc1[N+](=O)[O-])N1CCN(c2ccccc2)CC1 | i | 64 | i | i | i | i | 76 | i | i
COc1cc(OC)cc(C(=O)N[C@H](C(=O)OCC(=O)Nc2sccc2C#N)C(C)C)c1 | i | i | i | i | i | i | nt | nt | nt
CC#CC#Cc1cccc(=O)o1 | 56.5 | 53.8 | i | i | i | i | 41.9 | i | i
COc1cc(/C=C/c2cccc[n+]2C)ccc1OCC(=O)Nc1ccccc1C | i | 51.5 | i | i | i | i | i | i | nt
COc1ccccc1OCc1nnc(SCC(=O)NCc2ccco2)n1Cc1ccco1 | i | 95 | i | i | i | i | 88 | i | i
COc1ccc(NC(C)=[N+](C)CCNS(=O)(=O)c2ccc(Cl)cc2)cc1 | i | 95.7 | i | i | i | i | 92.7 | i | i

From PubChem
